Active and inactive are the calls of the source.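 The calls were made as follows, unless noted: active = fluorescence slope after compound addition differing from the mean of all tested samples at 99.7% confidence, mostly higher but some lower; inactive = the rest.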

A short description of assay [1]: inhibitors of TNFa-induced NFkB p65 translocation, primary screen, imaging, HUVEC, MLSMR starter and 10KST1 sets (AID 438;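 active = inhibition above 20% together with a positive visual image hit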;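 also: compound added about 3h40 before a 20 min TNFalpha stimulation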;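 as to inhibition: signal is the nuclear over cytoplasmic p65 intensity ratio per well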). The conditions noted are these: HUVEC TNFa-induced p65 nuclear translocation; cell count: measured here: nuclei count (cytotoxicity indicator), at 2.08 µM; inhibition: at 2 µM, stronger effect = higher value, 0% TNFa-plus-vehicle, 100% no-TNFa wells.
A short description of assay [2]: reduction of polyQ htt aggregates in cells – imaging, exon1htt(103Q)mCFP cells, high-content imaging, primary screen (AID 483;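 active = visual image review flags a hit and inhibition of aggregation exceeds 20%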;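 also: compound exposure lasted 3 days before fixation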;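 as to nuclei count: percent of the per-plate median nuclei count of sample wells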). The conditions noted are these: exon1htt(103Q)mCFP cell line, aggregate imaging, at 2 µM; inhibition of aggregation: stronger effect = higher value; nuclei count: measured here: cell count, toxicity.
A short description of assay [3]: endothelial E-selectin expression blockers – imaging, HUVEC, immunofluorescence, MLSMR starter and 10KST1 sets, primary screen (AID 487;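 active = visually confirmed hit in the image check and inhibition above 20%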;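 as to inhibition: signal is fraction of cell area covered by stained E-selectin grains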;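 as to nuclei count: 100% = median nuclei count of all wells on the same plate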). The conditions noted are these: HUVEC TNFalpha-induced E-selectin immunofluorescence imaging, at 2 µM; inhibition: stronger effect = higher value; nuclei count: measured here: cell number, toxicity.
The target of assay [4] is Voltage-gated potassium channel subunit beta-2 (Rattus norvegicus) (UniProt P62483). In words: inhibitors of rat Kvbeta2 reductase activity – biochemical, NADPH fluorescence, primary screen (AID 622;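 active = fluorescence slope higher than the sample average by over 3 SD, cut at about -0.22 in these data, passing the limit was not always enough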;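 also: slope of raw intensity against log time taken from 70 to 1610 s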). The conditions noted are these: recombinant KvBeta, 4-cyanobenzaldehyde reduction, at 10 µM, stronger effect = higher value.
Assay [5] shares this target. As to the kind of experiment: enhancers of rat Kvbeta2 NADPH turnover – biochemical, NADPH fluorescence, primary screen (AID 623;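 active = NADPH fluorescence slope more negative than the mean of all samples by about 3 SD, 99.7% confidence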;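 also: fluorescence intensity change per second fitted from 20 to 320 s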). The conditions noted are these: Recombinant KvBeta, NADPH fluorescence decrease slope, 10 min; at 10 µM; stronger effect = lower value.
In assay [6] the target is Muscarinic acetylcholine receptor M4 (Homo sapiens) (UniProt P08173). As to the kind of experiment: M4-linked GIRK flux change, two-sided – cell-based, HEK293 M4/GIRK, thallium flux, BTC-AM, M4 allosteric agonist project, primary screen (AID 625).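 Also: thallium influx through GIRK channels coupled to M4 in HEK293 cells with BTC-AM dye.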 The conditions noted are these: at 10 µM, actives lie on both sides. Put shortly:
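assay system = HEK293 cells with M4 receptor and GIRK channels | medium = pH 7.3 thallium assay buffer | doses = 10 µM final, single point | timing = cells overnight at 37 °C, BTC-AM loading 1 h, reads 2 min total | signal = BTC-AM fluorescence, 1 Hz kinetic reads | read-out = post-addition slope, 15–24 s, of baseline-normalized fluorescence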

Assay [7] is described as follows: blockers of RIG-like receptor reporter activation – cell-based, Sendai virus stimulus, luciferase, 10K MLSCN set, TLR/RLR signaling modifier project, primary screen (AID 602276;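 active = inhibition at or above 50% at 10 µM; inactive = inhibition below 50%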;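 also: firefly luciferase from ISG56 promoter only with Renilla not read in this screen; 0% = Sendai virus plus DMSO and 100% = medium plus DMSO without virus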). The conditions noted are these: HEK293 RL24 IRF3 luciferase reporter, at 10 µM, stronger effect = higher value.
The nature of assay [8]: TLR3 IRF3 reporter activation blockers – cell-based, poly I:C stimulus, luciferase, 10K MLSCN set, primary screen (AID 602277;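 active = inhibition of the reporter signal at or above 50%; inactive = inhibition below 50%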). The conditions noted are these: HEK293-TLR3 RL24 IRF3 luciferase reporter, at 10 µM, stronger effect = higher value. (Reporter assays use an easily measured gene product as a stand-in for the process of interest.)

Sequence of Muscarinic acetylcholine receptor M4 (Homo sapiens) (P08173 whole entry, looked up): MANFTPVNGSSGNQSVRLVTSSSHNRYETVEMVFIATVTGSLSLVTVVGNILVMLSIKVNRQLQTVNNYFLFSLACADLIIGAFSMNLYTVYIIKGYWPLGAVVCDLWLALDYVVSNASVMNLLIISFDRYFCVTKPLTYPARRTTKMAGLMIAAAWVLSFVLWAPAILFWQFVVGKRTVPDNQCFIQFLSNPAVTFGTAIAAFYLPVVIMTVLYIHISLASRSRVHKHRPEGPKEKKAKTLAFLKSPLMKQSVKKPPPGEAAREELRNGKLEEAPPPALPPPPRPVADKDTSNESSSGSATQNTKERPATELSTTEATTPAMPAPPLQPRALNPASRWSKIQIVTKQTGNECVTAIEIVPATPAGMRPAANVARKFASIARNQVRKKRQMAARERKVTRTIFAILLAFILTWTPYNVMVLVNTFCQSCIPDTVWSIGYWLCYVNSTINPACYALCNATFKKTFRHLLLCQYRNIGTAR
Sequence of Voltage-gated potassium channel subunit beta-2 (Rattus norvegicus) (P62483 whole entry, looked up): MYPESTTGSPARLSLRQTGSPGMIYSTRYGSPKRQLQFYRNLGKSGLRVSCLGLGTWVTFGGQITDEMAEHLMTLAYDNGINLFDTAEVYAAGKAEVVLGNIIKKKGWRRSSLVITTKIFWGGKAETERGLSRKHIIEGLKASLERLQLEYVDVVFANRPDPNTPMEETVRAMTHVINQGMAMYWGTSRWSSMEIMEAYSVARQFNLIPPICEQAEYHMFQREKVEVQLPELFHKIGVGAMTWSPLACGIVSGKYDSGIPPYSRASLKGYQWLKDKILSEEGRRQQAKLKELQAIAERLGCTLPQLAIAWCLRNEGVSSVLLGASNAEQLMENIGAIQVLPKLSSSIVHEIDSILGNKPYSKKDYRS

On to `CCC(Sc1nc2n[nH]c(C)c2c(=N)n1-c1cc(Cl)ccc1C)C(=O)N1CCOCC1` (centres undefined), for which the cell count in assay [1] was 338. The inhibition in assay [1] is -2.1% (inactive); in assay [3], -273% (inactive); in assay [7], -6.83% (inactive); in assay [8], 10% (inactive). The inhibition of aggregation in assay [2] is 11.8% (inactive). Also, the nuclei count in assay [2] is 97.6%; in assay [3] it was 108%. The values for the fluorescence slope in assay [4] and in assay [6] were -0.593 (inactive) and 0.00508 (inactive), respectively. In addition, in assay [5], the NADPH fluorescence slope is -1.6e-05 (inactive).
With `CCn1c(CC(=O)Nc2cccc(OC)c2)nnc1SCC(=O)Nc1nccs1`, the cell count in assay [1] was found to be 835. For the same compound, the inhibition in assay [1] is 4.3% (inactive); in assay [3] it was -129% (inactive); in assay [7], 4.04% (inactive); in assay [8] it was 21.5% (inactive). For the same compound, the inhibition of aggregation in assay [2] is 8.8% (inactive). The nuclei count in assay [2] worked out at 103%; in assay [3] it was 112%. Moreover, the fluorescence slope in assay [4] is -0.545 (inactive); in assay [6], 0.00415 (inactive). Further, the NADPH fluorescence slope in assay [5] was -3.8e-05 (inactive).
As for `C=CCSc1ncccc1C(=O)O`, in assay [1], the cell count came to 709. Further, the inhibition is 6.9% (inactive) in assay [1], -36.4% (inactive) in assay [3], -12.7% (inactive) in assay [7] and -3.04% (inactive) in assay [8]. The inhibition of aggregation in assay [2] is -8.1% (inactive). Moreover, the nuclei count in assay [2] stood at 108%; in assay [3], 111%. Moreover, the fluorescence slope in assay [4] was -0.556 (inactive); in assay [6] it was 0.00662 (inactive). Besides, the NADPH fluorescence slope in assay [5] is -6.2e-05 (inactive).
On to `COc1ccc(CCNC(=O)c2nc3ncccn3n2)cc1OC`, for which the cell count in assay [1] worked out at 643. Also, the inhibition in assay [1] is -2.3% (inactive); in assay [3] it was -12.1% (inactive); in assay [7] it was 18.2% (inactive); in assay [8], 18.1% (inactive). In addition, the inhibition of aggregation in assay [2] was 13.7% (inactive). Besides, the nuclei count stood at 82.2% in assay [2] and 100% in assay [3]. Also, the results for the fluorescence slope in assay [4] and in assay [6] were -0.447 (inactive) and 0.00528 (inactive), respectively. Moreover, the NADPH fluorescence slope in assay [5] is -4.3e-05 (inactive).
Turning to `COC(=O)c1ccccc1S(=O)(=O)N(CCCN1CCOCC1)Cc1cccs1`, in assay [1], the cell count turned out to be 328. Also, the inhibition in assay [1] is 2.1% (inactive); in assay [3] it was -43.1% (inactive); in assay [7] it was 14% (inactive); in assay [8], 19.2% (inactive). Besides, the inhibition of aggregation in assay [2] is 2.9% (inactive). In addition, the nuclei count in assay [2] was found to be 104%; in assay [3], 115%. The figures for the fluorescence slope in assay [4] and in assay [6] were -0.502 (inactive) and 0.00684 (inactive), respectively. For the same compound, the NADPH fluorescence slope in assay [5] was 1.2e-05 (inactive).
Regarding `CC1CN(CC(O)COc2ccc(C(C)C)cc2)CC(C)O1` (centres undefined), in assay [1], the cell count was determined as 812. The inhibition in assay [1] was -4.8% (inactive); in assay [3] it was -54.5% (inactive); in assay [7], -56.4% (inactive); in assay [8], 98.7% (active). For the same compound, the inhibition of aggregation in assay [2] is 7.5% (inactive). Besides, the nuclei count in assay [2] was 120%; in assay [3], 140%. In addition, the fluorescence slope in assay [4] is -0.534 (inactive); in assay [6], 0.0054 (inactive). Also, the NADPH fluorescence slope in assay [5] was -0.000138 (inactive).
Take `CC1CCN(CCC(=O)Nc2ccc(Br)cc2)CC1`: in assay [1], the cell count came to 612. For the same compound, the inhibition in assay [1] was 7.4% (inactive); in assay [3], 88.6% (active); in assay [7] it was 14% (inactive); in assay [8] it was 19.3% (inactive). For the same compound, the inhibition of aggregation in assay [2] was -13.6% (inactive). For the same compound, the nuclei count was determined as 99.8% in assay [2] and 179% in assay [3]. Further, the figures for the fluorescence slope in assay [4] and in assay [6] were -0.42 (inactive) and 0.00434 (inactive), respectively. Further, the NADPH fluorescence slope in assay [5] was 2.4e-06 (inactive).
With `COC(=O)c1ccc(NC(=O)CN2C(=O)CSC2=O)cc1`, the cell count in assay [1] was determined as 454. Further, the inhibition in assay [1] was 3.1% (inactive); in assay [3], -41% (inactive); in assay [7] it was 7.22% (inactive); in assay [8], 10.7% (inactive). Also, in assay [2], the inhibition of aggregation was -17.9% (inactive). Moreover, the values for the nuclei count in assay [2] and in assay [3] were 113% and 109%, respectively. The fluorescence slope is -0.404 (inactive) in assay [4] and 0.00594 (inactive) in assay [6]. Besides, the NADPH fluorescence slope in assay [5] is -3e-05 (inactive).
As to `CN(C(=O)c1c(Cl)nc2sccn12)C1CCCCC1`, in assay [1], the cell count came out at 456. The inhibition in assay [1] was 9.8% (inactive); in assay [3], -498% (inactive); in assay [7], 10.8% (inactive); in assay [8], 6.58% (inactive). Also, in assay [2], the inhibition of aggregation is -13.5% (inactive). The nuclei count was determined as 104% in assay [2] and 162% in assay [3]. Further, the fluorescence slope in assay [4] is -0.464 (inactive); in assay [6] it was 0.00592 (inactive). Moreover, the NADPH fluorescence slope in assay [5] was -5.9e-05 (inactive).
Consider `N#CCCCN1C(=O)C(O)(CC(=O)c2ccc3c(c2)OCCO3)c2ccccc21` (centres undefined), for which, in assay [1], the cell count came out at 698. The inhibition in assay [1] was -8.8% (inactive); in assay [3], -15.5% (inactive); in assay [7], 7.56% (inactive); in assay [8], 11.6% (inactive). Besides, in assay [2], the inhibition of aggregation is -16.7% (inactive). Further, the nuclei count in assay [2] was found to be 100%; in assay [3], 112%. The figures for the fluorescence slope in assay [4] and in assay [6] were -0.567 (inactive) and 0.0053 (inactive), respectively. Moreover, in assay [5], the NADPH fluorescence slope was 1.9e-06 (inactive).
Turning to `O=c1oc2ccccc2c(N2CCCCC2)c1CN1CCCCC1`, the cell count in assay [1] was found to be 731. The inhibition in assay [1] is -5.4% (inactive); in assay [3] it was 25.6% (inactive); in assay [7], -13.6% (inactive); in assay [8], -1.22% (inactive). In addition, the inhibition of aggregation in assay [2] was -7.2% (inactive). The nuclei count is 108% in assay [2] and 104% in assay [3]. Besides, the fluorescence slope in assay [4] was -0.549 (inactive); in assay [6], 0.00538 (inactive). For the same compound, in assay [5], the NADPH fluorescence slope is -6.2e-05 (inactive).
As to `CCn1nnc(-c2ccccc2NC(=O)c2ccc(-n3cnnn3)cc2)n1`, the cell count in assay [1] came to 333. For the same compound, the inhibition in assay [1] was -2.5% (inactive); in assay [3], 1.4% (inactive); in assay [7], 15.3% (inactive); in assay [8], 15.5% (inactive). For the same compound, in assay [2], the inhibition of aggregation was -19% (inactive). Also, the nuclei count in assay [2] is 97.1%; in assay [3] it was 90.6%. Moreover, the figures for the fluorescence slope in assay [4] and in assay [6] were -0.5 (inactive) and 0.00365 (inactive), respectively. For the same compound, the NADPH fluorescence slope in assay [5] is -0.000135 (inactive).
For the compound `CCC(C)NC(=O)C1CCCN(S(=O)(=O)c2ccc(-n3cnnn3)cc2)C1` (centres undefined), the cell count in assay [1] came to 518. For the same compound, the inhibition in assay [1] was -5.4% (inactive); in assay [3] it was -9.5% (inactive); in assay [7] it was -2.34% (inactive); in assay [8], -2.75% (inactive). In addition, the inhibition of aggregation in assay [2] was 13.6% (inactive). Also, the nuclei count in assay [2] was 104%; in assay [3], 108%. Moreover, the fluorescence slope is -0.279 (inactive) in assay [4] and 0.00556 (inactive) in assay [6]. Further, in assay [5], the NADPH fluorescence slope was 8.9e-07 (inactive).
With `COc1cc(-c2nnc(SCC(=O)c3cc(C)n(CC4CCCO4)c3C)o2)cc(OC)c1OC` (centres undefined), the cell count in assay [1] was 317. Further, the inhibition in assay [1] is 2.8% (inactive); in assay [3] it was -43.2% (inactive); in assay [7] it was 24.8% (inactive); in assay [8], 27.1% (inactive). Besides, the inhibition of aggregation in assay [2] is 23.1% (inactive). Moreover, the nuclei count in assay [2] is 94.5%; in assay [3], 115%. In addition, the fluorescence slope was -0.245 (inactive) in assay [4] and 0.00647 (inactive) in assay [6]. In assay [5], the NADPH fluorescence slope is -3.7e-06 (inactive).

As a reminder, the inhibition is the change of the read-out against control, counted positive when it falls.
